Here are results for 16 molecules from ChEMBL document CHEMBL4334543, “Scaffold Hopping-Driven Optimization of 4-(Quinazolin-4-yl)-3,4-dihydroquinoxalin-2(1H)-ones as Novel Tubulin Inhibitors” (ACS Med Chem Lett, 2020).

A short description of data set [1]: Antiproliferative activity against human KBVIN cells assessed as reduction in cell viability incubated for 72 hrs by SRB assay. The data set is classed as functional. The method in brief: (§1)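 Sulforhodamine B assay across a human tumor cell line panel, with CA-4 run in parallel as positive control. GI50 is the concentration giving 50% growth inhibition, read from dose–response curves. Values are mean ± SD of at least three independent experiments.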
In general terms: The SRB assay estimates cell density from bound dye.

The test system of a further data set is A549. In words: Antiproliferative activity against human A549 cells assessed as reduction in cell viability incubated for 72 hrs by SRB assay. The data set is classed as functional. Conditions: A549, 72 h. The method in brief: as §1
Another data set has as its system KB. In words: Antiproliferative activity against human KB cells assessed as reduction in cell viability incubated for 72 hrs by SRB assay. It is filed as functional. The method in brief:
as §1

The test system of a further data set is MCF7. In words: Antiproliferative activity against human MCF7 cells assessed as reduction in cell viability incubated for 72 hrs by SRB assay. The data set is classed as functional. Conditions: MCF7, 72 h. The method in brief:
as §1

In data set [2] the test system is MDA-MB-231. The data set is described as follows: Cell cycle arrest in human MDA-MB-231 cells assessed as increase in accumulation of G2/M phase at 3 times of antiproliferative IC50 incubated for 24 hrs by propidium iodide based flow cytometry. The data set is classed as functional. The method in brief: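 Cells were fixed in EtOH, stained with propidium iodide in the presence of RNase, and analysed by flow cytometry. Cell count was plotted against linear PI fluorescence.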
(Flow cytometry measures light scatter and fluorescence of single cells or particles in a stream.)

Data set [3] concerns MDA-MB-231. The data set is described as follows: Antiproliferative activity against human MDA-MB-231 cells assessed as reduction in cell viability incubated for 72 hrs by SRB assay. Particulars: MDA-MB-231, 72 h. The data set is classed as functional. The procedure, abridged:
as §1

Data set [4] has as its system MDA-MB-231. In words: Inhibition of tubulin polymerization in human MDA-MB-231 cells at 3 times of antiproliferative IC50 incubated for 24 hrs by DAPI staining based confocal fluorescence microscopy. It is filed as functional, cell-based. The procedure, abridged: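 Cells were fixed in 4% PFA/PBS, immunostained for α-tubulin and counterstained with DAPI. Microtubule networks were imaged by confocal fluorescence microscopy as projections of 15–20 confocal images.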

Data set [5] in a line: Potency index, ratio of GI50 of paclitaxel to GI50 of compound for antiproliferative activity against human KBVIN cells assessed as reduction in cell viability incubated for 72 hrs by SRB assay. It is filed as functional.
The nature of data set [6]: Solubility of compound at pH 7.4 incubated for 4 hrs by HPLC-UV analysis. It is filed as physicochemical. Particulars: buffer.
Data set [7] can be described thus: Lipophilicity, logP of compound incubated for 24 hrs with stirrer and measured after overnight by HPLC-UV analysis. The data set is classed as physicochemical.

Molecules are shown by their SMILES. Values after ≈ are worked out from the molar mass of the structure shown. Active and inactive are the calls of the source. No cut-off for these calls is given here.

Broadly, the GI50 is the concentration giving 50% growth inhibition. Regarding `COc1ccc2c(c1)NC(=O)CN2c1nc(Cl)nc2cc(OC)c(OC)cc12`, the GI50 in [1] came to 65 nM; in the data set with A549, 50 nM; in the data set on KB, 45 nM; in the data set with MCF7 it was 82 nM; in the data set on MDA-MB-231 [3], 76 nM. Further, in the data set on MDA-MB-231 [2], the outcome was Active.
In the case of `COc1ccc2c(c1)C(=O)NCCN2c1nc(C)nc2ccccc12`, the GI50 (in [1]; with A549; in the data set with KB; in the data set on MCF7; in the data set with MDA-MB-231 [3]) was above 2000 nM each time.
Regarding `CC(=O)O[C@H]1C(=O)[C@@]2(C)[C@H]([C@H](OC(=O)c3ccccc3)[C@]3(O)C[C@H](OC(=O)[C@H](O)[C@@H](NC(=O)c4ccccc4)c4ccccc4)C(C)=C1C3(C)C)[C@]1(OC(C)=O)CO[C@@H]1C[C@@H]2O` [PACLITAXEL], the GI50 in [1] came to 1960 nM; with A549, 2.4 nM; in the data set on KB it was 4.1 nM; in the data set with MCF7, 8.3 nM; in the data set on MDA-MB-231 [3], 5.2 nM.
Turning to `COc1ccc2c(c1)NC(=O)CN2c1nc(NCCCO)nc2cc(OC)c(OC)cc12`, the GI50 in [1] is above 10000 nM; in the data set on A549 it was 997 nM; in the data set with KB, 516 nM; in the data set with MCF7 it was 950 nM; in the data set with MDA-MB-231 [3], 820 nM.
Regarding `COc1ccc2c(c1)NC(=O)CN2c1nc(OC)nc2cc(OC)c(OC)cc12`, the GI50 in [1] was 919 nM; in the data set with A549, 544 nM; in the data set on KB, 506 nM; in the data set with MCF7 it was 968 nM; in the data set with MDA-MB-231 [3], 760 nM. Moreover, in the data set with MDA-MB-231 [2], the result was Active.
For the molecule `COc1ccc(/C=C\c2cc(OC)c(OC)c(OC)c2)cc1O` [COMBRETASTATIN A4], the GI50 in [1] came to 3.8 nM; with A549, 5.5 nM; in the data set with KB, 3.6 nM; in the data set on MCF7, 84 nM; with MDA-MB-231 [3], 8.2 nM. In addition, in the data set on MDA-MB-231 [2], the result was Active. Also, the inhibition result with MDA-MB-231 [4] was “Active”.
As to `CNc1nc(N2CC(=O)Nc3cc(OC)ccc32)c2cc(OC)c(OC)cc2n1`, the GI50 in data set [1] is 506 nM; in the data set with A549 it was 54 nM; with KB, 51 nM; with MCF7, 84 nM; with MDA-MB-231 [3], 74 nM. Besides, the outcome with MDA-MB-231 [2] was Active.
Take `COc1ccc2c(c1)NC(=O)CCN2c1nc(C)nc2ccccc12`: the GI50 in [1] worked out at 696 nM; with A549 it was 838 nM; in the data set with KB, 725 nM; in the data set with MCF7, 933 nM; in the data set on MDA-MB-231 [3] it was 95 nM. Besides, the result in the data set with MDA-MB-231 [2] was Active.
What is called solubility is the dissolved amount per volume that the medium holds. Low readings indicate little dissolved substance, high ones much dissolved substance. For orientation: logP means a log measure of how a compound divides between an organic and an aqueous phase. A high value points to a more lipophilic compound. For `COc1ccc2c(c1)NC(=O)CN2c1cc(C)nc2ccccc12`, the GI50 in data set [1] turned out to be 4.8 nM; with A549, 5.4 nM; in the data set with KB, 4.6 nM; in the data set with MDA-MB-231 [3] it was 8 nM. Besides, the RatioGI50 in data set [5] amounted to 340. This molecule showed a solubility at 4 h in data set [6] of 10.9 µg/mL (≈ 34.1 µM). Besides, the outcome in the data set on MDA-MB-231 [2] was Active. Moreover, in the data set on MDA-MB-231 [4], the inhibition entry was “Active”. The same molecule gave a logP at 24 h in data set [7] of 2.96.
In the case of `COc1ccc2c(c1)NC(=O)CN2c1ncnc2ncccc12`, the GI50 in [1] amounted to 650 nM; with A549, 566 nM; with KB, 480 nM; in the data set on MCF7, 1200 nM; with MDA-MB-231 [3] it was 2290 nM. In addition, in the data set with MDA-MB-231 [2], the outcome was Active.
Turning to `COc1ccc2c(c1)NC(=O)CN2c1ncnc2ccc(Br)cc12`, the 50% growth inhibitory concentration (GI50) worked out at 5 nM in data set [1]; 5.5 nM in the data set with A549; 5 nM with KB; 9.4 nM with MCF7; 9.6 nM in the data set on MDA-MB-231 [3]. Moreover, the RatioGI50 in [5] is reported as 340. Moreover, in the data set on MDA-MB-231 [2], the outcome was Active.
For the molecule `COc1ccc2c(c1)NC(=O)CCCN2c1nc(C)nc2ccccc12`, the 50% growth inhibitory concentration (GI50) in data set [1] is 5560 nM; with A549, 5900 nM; in the data set with KB it was 5700 nM; in the data set with MCF7 it was 10500 nM; in the data set on MDA-MB-231 [3], 9700 nM.
In the case of `COc1ccc2c(c1)NC(=O)CN2c1nc(Cl)nc2cccnc12`, the GI50 was found to be 5.7 nM in data set [1]; 5.3 nM in the data set with A549; 5.6 nM in the data set with KB; 8.4 nM in the data set with MCF7; 7.7 nM with MDA-MB-231 [3]. Further, in data set [5], the RatioGI50 came to 340. In addition, the result with MDA-MB-231 [2] was Active.
Take `COc1ccc2c(c1)NC(=O)CCCCN2c1nc(C)nc2ccccc12`: the concentration for 50% growth inhibition (GI50) (in [1]; with A549; with KB; in the data set with MCF7; with MDA-MB-231 [3]) was above 10000 nM throughout.
On to `COc1ccc2c(c1)NC(=O)CN2c1nccc2c1NC=CN2`, for which the GI50 (in [1]; in the data set on A549; in the data set on KB; in the data set with MCF7; in the data set with MDA-MB-231 [3]) was above 40000 nM throughout.
For `COc1ccc2c(c1)NC(=O)CN2c1nccc2nccnc12`, the GI50 in data set [1] is 638 nM; with A549, 617 nM; in the data set with KB, 777 nM; in the data set on MCF7 it was 908 nM; with MDA-MB-231 [3] it was 915 nM.
